Screening data as filed in PubChem BioAssay.
KCNK3 inh: human KCNK3 channel inhibition, primary screen; CHO-KCNK3 thallium flux, FluxOR fluorescence; hits give low values; B-score at 10 µM; actives 0.84% (n = 340,000); AID 602410;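 active = B-score under library mean minus 4 SD, starting fluorescence ratio at most library mean plus 5 SD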;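 also: more negative B-score means stronger inhibition of thallium flux through KCNK3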
hERG protect: shields human hERG channel from block by proarrhythmic agents | actives 0.51% (n = 310,000) | Q12809 | activation (rescue from dofetilide block), less the hit threshold, % at 10 µM | CHO-hERG, FluxOR thallium flux, dofetilide IC70 present;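 active = activation above the mean of controls blocked by dofetilide plus 5 SD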;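 also: thallium influx through hERG after potassium depolarization seen as dye fluorescence rise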
KCNQ1 block: inhibitors of human KCNQ1 potassium channel; AID 2642; actives 1.3% (n = 310,000); B-score at 10 µM; CHO-K1 KCNQ1, FluxOR thallium flux fluorescence; hits give high values;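 active = compounds whose thallium flux B-score, printed positive for inhibition, exceeds three library SD while starting fluorescence stays within three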;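 also: channel opened by potassium depolarization with thallium stimulus after 20 min compound exposure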
KCNQ1 act: potentiators or activators of human KCNQ1 potassium channel; P51787; CHO-K1 KCNQ1, thallium flux FluxOR fluorescence; hits give high values; B-score at 10 µM; actives 0.35% (n = 310,000); AID 2648;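 active = fluorescence ratio B-score, a plate-corrected score, at least three library SD, with initial intensity B-score within 5 SD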
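Schedule – 37 °C overnight plating, 90-min dark dye load, 20-min compound pretreatment · System – stable KCNQ1 CHO-K1 line · Probe or stimulus – thallium- and potassium-containing depolarizing buffer · Measured by – kinetic FluxOR fluorescence, 10 s baseline plus 110 s post-stimulus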
KCNK9 inh: human KCNK9 channel inhibition; HEK293 KCNK9, FluxOR thallium flux fluorescence; hits give low values; B-score at 10 µM; actives 1.2% (n = 310,000); AID 488922;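 active = ratio B-score over 3 SD below the library mean, with starting fluorescence within 5 SD of its mean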;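 also: negative B-score means less thallium flux so channel inhibition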
KCC2 mod: KCC2 (human) Cl- transport modulation; KCC2 cells, thallium flux FluoZin-2 fluorescence; B-score of Tl+ flux slope (higher = more flux/activation; lower = inhibition) at 10 µM; actives 2.2% (n = 190,000);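 active = thallium flux slope and its plate-corrected score both differing from the plate sample mean at a set confidence after two filtering rounds, in either direction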;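 also: slope of fluorescence scaled to starting intensity during 10 to 20 s after thallium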
Target sequence (Q9H2X9 whole entry, looked up): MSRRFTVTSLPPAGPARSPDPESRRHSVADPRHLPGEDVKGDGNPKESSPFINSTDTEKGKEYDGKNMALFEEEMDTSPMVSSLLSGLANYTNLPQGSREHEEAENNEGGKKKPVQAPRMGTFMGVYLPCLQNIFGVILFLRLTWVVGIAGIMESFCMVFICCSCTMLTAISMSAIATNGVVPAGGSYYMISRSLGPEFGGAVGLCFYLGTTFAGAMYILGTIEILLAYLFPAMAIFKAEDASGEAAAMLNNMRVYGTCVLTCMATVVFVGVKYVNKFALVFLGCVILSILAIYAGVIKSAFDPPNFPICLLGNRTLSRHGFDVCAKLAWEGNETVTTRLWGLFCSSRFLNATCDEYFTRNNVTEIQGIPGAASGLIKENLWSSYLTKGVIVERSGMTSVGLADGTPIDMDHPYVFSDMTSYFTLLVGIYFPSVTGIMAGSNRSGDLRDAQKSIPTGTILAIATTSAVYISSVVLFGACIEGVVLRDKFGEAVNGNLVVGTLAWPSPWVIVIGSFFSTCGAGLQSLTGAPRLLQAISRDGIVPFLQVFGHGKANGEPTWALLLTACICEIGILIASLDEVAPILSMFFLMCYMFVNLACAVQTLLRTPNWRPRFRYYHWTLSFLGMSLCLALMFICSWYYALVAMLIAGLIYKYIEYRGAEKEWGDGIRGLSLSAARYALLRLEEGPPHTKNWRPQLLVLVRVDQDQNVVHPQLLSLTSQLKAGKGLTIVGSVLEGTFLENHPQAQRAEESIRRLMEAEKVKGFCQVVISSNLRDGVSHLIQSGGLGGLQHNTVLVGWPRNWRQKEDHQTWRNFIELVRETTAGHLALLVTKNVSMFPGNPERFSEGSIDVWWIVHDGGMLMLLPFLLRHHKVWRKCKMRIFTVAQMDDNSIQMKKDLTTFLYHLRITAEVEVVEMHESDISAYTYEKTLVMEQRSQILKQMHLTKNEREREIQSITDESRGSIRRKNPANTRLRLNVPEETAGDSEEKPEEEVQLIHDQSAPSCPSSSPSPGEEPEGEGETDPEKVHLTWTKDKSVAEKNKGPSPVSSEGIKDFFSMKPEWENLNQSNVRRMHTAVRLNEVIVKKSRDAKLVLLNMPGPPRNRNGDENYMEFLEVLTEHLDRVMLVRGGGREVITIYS
KCC2 secondary: KCC2 (human) modulation, secondary assay; shares compounds with KCC2 mod; HEK293-KCC2, thallium flux, FluoZin2 fluorescence; hits give high values; normalised thallium flux (F/F0 slope) at 10 µM; actives 15% (n = 3,700); AID 1713;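 active = thallium flux slope above the same plate's solvent-only control mean plus 3 SD; inconclusive = the two replicate wells disagree; inactive = no significant difference from solvent-only control wells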
KCC2 bumet counter: thallium flux persisting under bumetanide in KCC2 cells, counter-screen secondary assay; actives 49% (n = 3,700); normalized thallium flux at 10 µM; AID 1714; shares compounds with KCC2 mod; HEK293-KCC2 + bumetanide/ouabain, thallium flux FluoZin2; hits give high values;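 active = thallium entry rate above the same plate's blocked-transporter control wells by more than 3 SD; inconclusive = the two repeat wells disagree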;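 also: raw slope of fluorescence over initial fluorescence between 10 and 20 s after thallium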
KCC2 sec2: KCC2 (human) modulation, second secondary assay. shares compounds with KCC2 mod. HEK293-KCC2, thallium flux FluoZin2 fluorescence; actives lie on both sides; F/F0 rise rate, 10–20 s post-thallium. normalized thallium flux at 10 µM. actives 23% (n = 3,700). AID 1715;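 active = thallium flux slope more than 3 SD above or below the plate's solvent-only control mean, mostly below; inconclusive = the two repeat wells disagreed; inactive = no significant shift from solvent-only controls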;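 also: raw slope with 0.1% DMSO as baseline and bumetanide as block control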
HEK293 Tl flux: counter-screen for KCC2 modulators: effect in parental HEK293 cells; thallium flux rate (normalised fluorescence) at 10 µM; shares compounds with KCC2 mod; thallium flux FluoZin2, ouabain; baseline-ratio fluorescence slope, 10–20 s after thallium; actives 46% (n = 3,700);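 active = thallium flux rate significantly above the same plate's solvent-only control wells, beyond their mean plus 3 SD; inconclusive = the two replicate wells gave conflicting results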
KCC2 ouabain: KCC2 (human) modulation, ouabain retest; shares compounds with KCC2 mod; HEK293-KCC2, thallium flux FluoZin2 fluorescence; bidirectional: low = inhibitor, high = activator; raw Tl+ flux slope (below DMSO = inhibition, above = activation) at 10 µM; actives 48% (n = 3,700); AID 1717;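 active = thallium flux slope beyond 3 SD from same-plate DMSO control mean in most replicates, usually higher, sometimes lower; inconclusive = repeat tests gave conflicting results; inactive = no significant difference from controls in most replicates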;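 also: slope of initial-normalized fluorescence between seconds 10 and 20 after thallium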
HEK293 Tl flux2: acts in parental HEK cells, second KCC2 counter-screen; shares compounds with KCC2 mod; HEK293 parental, thallium flux FluoZin-2 fluorescence slope; thallium flux slope at 10 µM; actives 33% (n = 3,700);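 active = thallium flux slope above the same plate's solvent-control mean plus 3 SD in both duplicate wells; inconclusive = duplicate wells that disagreed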;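 also: run without ouabain in cells lacking the KCC2 cotransporter; slope of fluorescence scaled to its starting value between 10 and 20 s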
* hit, by the source's call; i = inactive; ? = inconclusive; / = no result shown. Only some compounds are listed: those with a hit (about 4.1% of all), similar ones and a draw of the others.

SMILES	KCNK3 inh	hERG protect	KCNQ1 block	KCNQ1 act	KCNK9 inh	KCC2 mod	KCC2 secondary	KCC2 bumet counter	KCC2 sec2	HEK293 Tl flux	KCC2 ouabain	HEK293 Tl flux2
CC1CCCCC1NC(=O)c1ccc(NC2=NC3CS(=O)(=O)CC3S2)cc1 (stereo not drawn)	i	-3	i	i	i	/	/	/	/	/	/	/
O=C(NCCc1ccccc1)C(c1cccs1)N(C(=O)CCl)c1ccc(Cl)cc1 (stereo not drawn)	i	-7	i	i	i	-0.7	/	/	/	/	/	/
COc1cccc(NC(=S)N(CCN(C)C)Cc2cccs2)c1	i	-1	i	i	i	0.8	/	/	/	/	/	/
COc1ccc2nc(N3CCCCC3)c(/C=C3\SC(=S)NC3=O)cc2c1	i	7.4*	i	i	i	45*	0.016*	0.058*	0.032	0.075*	0.045*	0.017*
CCOC(=O)C1CCN(C2CC(=O)N(c3cccc(Cl)c3)C2=O)CC1 (stereo not drawn)	i	1	i	i	i	3*	0.0084	0.0085*	0.032	0.0075	0.022	0.0098
c1ccc(-c2ccc(-n3ccnc3)cc2)cc1	i	4	i	i	i	/	0.009	0.0055	?	0.0035	0.017*	0.01
CCN(CC)CCN(C(=O)c1cc2c(ccc3ccccc32)oc1=O)c1nc2cc3c(cc2s1)OCCO3	i	-11	i	i	i	/	/	/	/	/	/	/
Cc1nn(-c2ccccc2)nc1C(=O)c1c(C)[nH]n(-c2ccccc2)c1=O	i	-14	i	i	i	11*	0.015*	0.029*	0.038	?	0.034*	?
COc1ccc(/C=N/NC(=S)Nc2ccccc2)cc1	i	-2	i	i	i	9.1*	0.0094	0.031*	0.032	0.01*	?	0.0095
CN(C(=O)CSc1nc2cc(Cl)ccc2c(=O)n1Cc1ccco1)C1CCS(=O)(=O)C1 (stereo not drawn)	i	-5	i	i	i	12*	0.011	0.014*	0.032	0.016*	?	0.012
Cc1ccc(S(=O)(=O)N(C)C)cc1NC(=S)Nc1cccc2ccccc12	i	-5	i	i	-7.1*	/	/	/	/	/	/	/
Cc1ccc2c(c1)N(C(=O)CCC(=O)N1CCOCC1)CCO2	i	-4	i	i	i	/	/	/	/	/	/	/
COc1ccc(S(=O)(=O)N(C)c2ccc(OC(=O)C(C)Oc3ccc(F)cc3)cc2)cc1 (stereo not drawn)	i	-14	i	i	i	/	/	/	/	/	/	/
CCOC(=O)c1cc(C)n(Cc2cccc(OC)c2OC)c1C	i	-8	i	i	i	/	0.0065	0.0042	0.03	0.0068	0.017	0.011
O=C(Cc1ccc(Br)cc1)Nc1cccc(-c2cn3c(n2)SCC3)c1	i	-13	i	i	i	-1.8	/	/	/	/	/	/
O=C1C(Cl)=C(N2CCCCCC2)C(=O)N1c1ccc(Cl)cc1	i	-11	i	i	i	/	/	/	/	/	/	/
CCC(=O)N1C(=O)CCN(C(C)=O)c2ccccc21	i	-11	i	i	i	0.43	/	/	/	/	/	/
N#Cc1nc(Cc2cccc3ccccc23)oc1NCC1CCCO1 (stereo not drawn)	i	-12	i	i	i	/	0.01	0.0064	?	0.0035	0.016*	0.011
Cc1ccc(C(=O)Nc2nnc(-c3ccco3)o2)cc1	i	-6	i	i	i	3.9	/	/	/	/	/	/
Cc1ccc(N2C(=O)C3Sc4[nH]c(=O)sc4C(c4ccccc4)C3C2=O)cc1 (stereo not drawn)	i	/	/	/	/	-10*	0.0074	0.011*	0.023*	0.01*	0.0098*	0.011
Cc1occc1-c1nnc(SCC(=O)N2CCOCC2)n1Cc1ccco1	i	0	i	i	i	6.4*	0.0092	0.0062	0.035	0.008	0.022	0.01
COc1c(C)cc(C(=O)C2CCCN(C(=O)Cn3ccc(C)n3)C2)cc1C (stereo not drawn)	i	-12	i	i	i	0.012	/	/	/	/	/	/
CSc1ccccc1OCc1cc(C(=O)N2CCNC(=O)C2)no1	i	-12	i	i	i	/	/	/	/	/	/	/
O=C(O)/C(=C\c1cccc(F)c1)c1ccc(S(=O)(=O)N2CCCCC2)s1	i	-3	i	i	i	-5.6*	0.0083	0.0064	0.032	0.0072	0.014*	0.011
C/C(=N\NC(=O)c1ccc(Br)cc1)c1ccccc1	i	-2	i	i	i	6*	0.0089	0.013*	0.032	0.015*	?	0.012
SMILES	KCNK3 inh	hERG protect	KCNQ1 block	KCNQ1 act	KCNK9 inh	KCC2 mod	KCC2 secondary	KCC2 bumet counter	KCC2 sec2	HEK293 Tl flux	KCC2 ouabain	HEK293 Tl flux2
C/C(=N\NC(=O)c1cccc(Cl)c1)C1C(=O)c2ccccc2C1=O	i	-17	i	i	i	-3.7*	0.0069	0.0095*	0.027	0.0074	?	0.0089
Cc1ccc(S(=O)(=O)NCCC(=O)NNC(=O)c2ccccc2Cl)cc1C	i	/	/	/	/	/	/	/	/	/	/	/
Cc1cccc(C)c1-n1cccc1/C=C1\SC(=S)N(c2cccc(C(=O)O)c2)C1=O	i	-32	i	i	i	-4.5*	0.0062	0.004	0.029	0.0054*	0.015*	0.0083*
CCOc1cccc(-c2nnc3sc(COc4ccc(Cl)cc4)nn23)c1	i	-8	i	i	i	-3.6*	0.019	0.0046	0.028	0.0072	0.014	0.01
Cc1nonc1NC(=O)CSc1nnc(N)s1	i	1	i	i	i	/	/	/	/	/	/	/
Cc1cc(C(=O)Nc2nc3c(s2)CCCC3)no1	i	-13	i	i	i	4.4*	0.011	0.015*	0.034	0.0091*	0.024	?
CCCC(c1nnnn1CC1CCCO1)N1CCN(c2nc3ccccc3s2)CC1 (stereo not drawn)	i	-7	i	i	i	-3.8*	0.0063	0.004	0.027	0.0068	0.013*	0.0089
CCSc1nnc(NC(=O)NC(C)(C(F)(F)F)C(F)(F)F)s1	i	-11	i	i	i	0.33	/	/	/	/	/	/
